Test system: MS2 coat protein
Test: apparent Kd, MS2 coat protein; higher = weaker binding; RNA-MaP array; FMN 200 µM where present
Summary of the method: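 Designs on Illumina sequencing-chip clusters, transcribed by stalled E. coli RNA polymerase, were exposed to SNAP-549-labelled MS2 coat protein in doubling steps from 0.7 or 1.5 nM up to 3 µM, without and then with constant ligand. The buffer held 100 mM Tris-HCl pH 7.5, 80 mM KCl, 4 mM MgCl2, BSA, DTT, yeast tRNA and Tween-20. Apparent Kd values are medians of filtered per-cluster binding-curve fits to green signal normalised to red-channel RNA signal and control-cluster median Fmax.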

[1] = designed as: ON switch for flavin mononucleotide, no ligand
[2] = ligand present: flavin mononucleotide, designed as: ON switch for flavin mononucleotide
[3] = designed as: OFF switch for flavin mononucleotide, no ligand
[4] = ligand present: flavin mononucleotide, designed as: OFF switch for flavin mononucleotide

| Sequence | apparent Kd [1] | apparent Kd [2] | apparent Kd [3] | apparent Kd [4] |
| --- | --- | --- | --- | --- |
| GUCGGAAACGACAAAAGUAGCAUAGGAGAAGGCAUGUCAUAAGACAUGAGGAUCACCCAUGUUCGUGAGGAUAUCCUAUGCUAC | 37.3 nM | 13.2 nM |  |  |
| GAUUCACAUGAGGAUCACCCAUGUGAGGAUAUAGUGCAGGAGGCGGAUAUCCACCUCUCUAGAAGGCACACGGG |  |  | 21.8 nM | 24.1 nM |
| ACAUUGCGAGGAUAUACAUGAGGAUCACCCAUGUGGUGGCAGAUACGGUAGGACUAGUGUAGAAGGUGUCAUGG |  |  | 490 nM | 397 nM |
| AUUAACUACAUAGGAUAUUGAUACAUGAGGAUCACCCAUGUCACCCAUGUUUAUUUAUCAAUUGACAAGAAGGAUGUGGUUACA | 69.8 nM | 46.5 nM |  |  |
| UUAAUUUGGUGAUAUUAUGACAUUAGAAGGCUGUACAUGUUGAUACAUGAGGAUCACCCAUGUAUAGAGGAUAUAGACAAUUUU |  |  | 48 nM | 105 nM |
| GUAAAGUGAGGAUAUGGUAAUUUAAUUAUUAAUUAAUUAAUCCAGAAGGCACAUGAGGAUCACCCAUGUAAAUG |  |  | 31.9 nM | 63 nM |
| AACCAACAUGAGGAUCACCCAUGUCAACCCAAGCGAGGAUAUCGGAGAAUAACAAUGGGACGAGAAGGCGCGACCU | 72.9 nM | 47.8 nM |  |  |
| GUUUUUCCUCAUGUACAUGAGGAACAUGAGGAUCACCCAUGUAGAAGGAAUUCUCUUAAAUUAAGUUAGGAUAUACAUAUAUUU |  |  | 464 nM | 285 nM |
| CGUGGACAUGAGGAUCACCCAUGUGAGGAUAUCGGCUGGUACGUGUUGGCUGGCAUCUCGAGAAGGCACAUAGU |  |  | 43.8 nM | 80.4 nM |
| UAAUUGUGAGGAUAUUCGAAUAACACGGAGACGUGUUGUUCGGAGAAGGCACAUGAGGAUCACCCAUGUUCCUU |  |  | 17.5 nM | 102 nM |
| AUAUCACAAUUAGAACCAAUACGAACAUGAGGAUCACCCAUGUAGGAUAUGCUAGAAGUUGUGUUGCAGAAGGACAUAUACAUU |  |  | 7.63 nM | 6.63 nM |
| AACUGACAUGAGGAUCACCCAUGUCAGGAUAUGACUUGAUAGAAAAUAAAAUAUCAUGUCAGAAGGGACAUGGA |  |  | 23.8 nM | 33.3 nM |
| GCUUUAUAGAUCCAUUUUAACAACAUGAGGAUCACCCAUGUGCAGGAUAUCGAUUGUUUUAUUUUCGAGAAGGGCAAAUUCAGC |  |  | 35.2 nM | 87.7 nM |
| UCGUUGUCAGGAUAUCGUUAAUUUAAUUGUUUGUAUUAGUUCGAGAAGGGACAUGAGGAUCACCCAUGUUUGCU |  |  | 31 nM | 86.8 nM |
| UUGGACGUCGUAGGAUAUGUAGGAUAUUCGUACAUGAGGAUCACCCAUGUUGACAUGGAAGAAGGACAGAAGGACGAUGUCCAU | 12.2 nM | 4.55 nM |  |  |
| AGCUAGAGAGGAUAUACGUGGAAAAAAAAAGUCUGAUCCCUACAUGAGGAUCACCCAUGUAGAAGGCUCUGGCA |  |  | 30.9 nM | 15.1 nM |
| UUUUUACGAGGAUAUCGUUUUUUUCACAUGAGGAUCACCCAUGUUGUUUAUGUUGCGUUGCGAGAAGGCGUUUGUU |  |  | 27.4 nM | 22.8 nM |
| UCUGGAGCAGGAUAUAUAUGACGUGCUUCGGCACGAAGAUCACAUGAGGAUCACCCAUGUAGAAGGGCUCCAGA |  |  | 109 nM | 946 nM |
| GGUUUGGGAGGAUAUGGUUUUAAUAACAUGAGGAUCACCCAUGUAAAUAGAUCUUCGAGGCCAGAAGGCUCGGGCC |  |  | 63.8 nM | 120 nM |
| AGACUGCGUAGAAUUAGCAGCCGACAGGAUAUGACAUGAGGAUCACCCAUGUGAACUACAAAGGAUCAGAAGGGUCACGACACA |  |  | 20.1 nM | 24.4 nM |
| UGUCCAUAGCAGAAGGACAUGAAUACAUGAGAAAACAUGAGGAUCACCCAUGUAGGAUAUGCUAUGGACUAAGAGCGAAAGCUC |  |  | 12.2 nM | 91.9 nM |
| AUCUUUAACAUAGGAUAUAGUAUGAUGGUUUAAUUAGAAGGAUGUCACAUGAGGAUCACCCAUGUAAUAGGAUUACCCAUGUAU |  |  | 20.2 nM | 15.7 nM |
| AUGCCGUGCAGAGCGCGACGGCGAACAUGAGGAUCACCCAUGUAGGAUAUACUACACAAAGUGUAGUAGAAGGACGUGCAACAC |  |  | 25.5 nM | 34.7 nM |
| UUCAAUCACAUAGGAUAUAGAAUAAUAAUUUUUUACAUGAGGAUCACCCAUGUUUUAUUGGGUUUCUAGAAGGAUGAGUUAUUA | 524 nM | 300 nM |  |  |
| AAAUCGGCGGAGAAGGGACCUUUACCCUAUCGGUCAGGAUAUCCGCUACAUGAGGAUCACCCAUGUGCCGGGUGUCCGCGUGUG |  |  | 22.2 nM | 12.2 nM |
| AAAAGUCGGCAAGGAUAUACAACGGAUUCCCUUGUAGAAGGUGCAGGACAUGAGGAUCACCCAUGUGAUCCGGGUAUAUUGAUG |  |  | 27.8 nM | 44.8 nM |
| CGAACCCGAGGAUAUCGUAAACCCGACAUGAGGAUCACCCAUGUCAUCCUCACGGCGCCACGAGAAGGCGGUGUUU |  |  | 56.5 nM | 160 nM |
| GCCGAAGGAGGAUAUACACCCGGUGGCAAAACGCCGGCUCGACAUGAGGAUCACCCAUGUAGAAGGCCUGUGGU |  |  | 16.4 nM | 18 nM |

| Sequence | apparent Kd [1] | apparent Kd [2] | apparent Kd [3] | apparent Kd [4] |
| --- | --- | --- | --- | --- |
| UUAAUGUGAGGAUAUCAGGUGUGCUAGCGUACUGGUACAUCUGAGAAGGCACAUGAGGAUCACCCAUGUUCCUG |  |  | 22.1 nM | 77.6 nM |
| GACAUGAGGAUCACCCAUGUCCCUCCAGAAGGCUGGCGCGCGAAACCUAUCUCGGUUCCGCGCACAGAGGAUAUGGGCGGUUGG | 181 nM | 29.8 nM |  |  |
| AAUCCACAUGAGGAUCACCCAUGUGAGGAUAUGAUACUAUGUACUUCGGUACAUAGUAUCAGAAGGCAUAUGAA |  |  | 25.3 nM | 30.4 nM |
| GUAAAUCAUGUAGGAUAUGCAUGGCGAAGCUACGCAGAAGGACAUGAGGAUCACCCAUGUCUGUCCGUCUGCGAACAGACGGAC |  |  | 23.4 nM | 174 nM |
| CAUAACUUUUCUCAUGUAAACAUGAGGAUCACCCAUGUAAUGAGAAGGAGGAGGAAGAGAGAAUCCUAGGAUAUCAGAAUUGUU |  |  | 6.41 nM | 6.84 nM |
| GCCAUCUCAUGAGGAUAUGCUCCCGUGUCGGGAGCAGAAGGCAUGUCAUAAGACAUGAGGAUCACCCAUGUAGUUAAGAUGGCA | 263 nM | 11.1 nM |  |  |
| UCGGCGCGAGGAUAUACGUUUGCUCUUUUUCGUUUUUGUGUACAUGAGGAUCACCCAUGUAGAAGGCGCGCCGC |  |  | 17.9 nM | 63.7 nM |
| CGGACCGGCUCAGGAUAUGGGUGCUCAAAAGACAUGAGGAUCACCCAUGUCUCAAGCUGUGCACAUCAGAAGGGAGCUUCGGGU | 13.3 nM | 16.3 nM |  |  |
| UUGCCUCAGAACAUGAGGAUCACCCAUGUGCUGUGGGCAACAUAGGAUAUGAUGGUAUUAUACCGUCAGAAGGAUGAUGGUACU | 5.34 nM | 5.06 nM |  |  |
| CGUGCAUAUGUAGGAUAUGGUUAUCUAUGUCUAGUUACUAGACAUAGAUAACCAGAAGGACAUGAGGAUCACCCAUGUUGCACG |  |  | 12.8 nM | 24.2 nM |
| UGGUACUAGGGAGGAUAUGGGAAGCUACAUGAGGAUCACCCAUGUUUAAGAAUGCCGAGAGGCAACUAGAAGGCCCUAGUACCU | 30.2 nM | 5.56 nM |  |  |
| AUUAAACAUGAGGAUCACCCAUGUCAACAAAGUCGAGGAUAUGGGCAUAUUAUCUUAUAACCAGAAGGCGAAUAAU | 222 nM | 37 nM |  |  |
| GGAGCCGGCACGGAGGAUAUUCAUAUUAAAACAUGAGGAUCACCCAUGUAGGCCAGAAGGCCUUGGGAGAAGGCCGAUCGGCUCG | 450 nM | 29.7 nM |  |  |
| UUAUGAGCGAUAGGAUAUACUGAGAUUGAAUGGGUAGAAGGAUCGAUCGUGUAGAAGACAUGAGGAUCACCCAUGUUACGGGCC | 97 nM | 218 nM |  |  |
| UAUAACCAAGGAUAUACAUGAGGAUCACCCAUGUAAUAUAGUAUAAUAUAUGUAAAAUGUAGAAGGUGGGAUGU |  |  | 32 nM | 34 nM |
| GAUCAAAACACUCCUUACACUACAUGAGGAUCACCCAUGUAGCAGGAUAUCAUUGCUCCUCGCUGUGAGAAGGGCUACGGGCGG |  |  | 8.92 nM | 15.6 nM |
| UUAUGAGAGCAGGAUAUCUUAUAUGUGUAUUAAAGAGAAGGGCUCACAUGAGGAUCACCCAUGUGGUCCUAGAU |  |  | 44.2 nM | 309 nM |
| GUCCUCAUGACAUGAGGAUCACCCAUGUAUUAUUUGUUAACUGAGGAUAUACUCUUAAUUUUUAUGUAGAAGGCAGAUUCGGUC |  |  | 35.6 nM | 39.9 nM |
| AAAGUGUGAAGCAGGGUGCUACAUGAGGAUCACCCAUGUCGGAGAAGGGCGCCGUUUCGCAUGGUGUAGGAUAUCUGGCGUGCA |  |  | 116 nM | 132 nM |
| AGAUGCUCGAGUCGACAUGAGGAUCACCCAUGUACAGUUAGUGAGGAUAUCUGAGACACAUAGUAGGAGAAGGCGCGAACGUGA |  |  | 84.4 nM | 192 nM |
| ACAUGAGGCGCAGGAUAUGCAACAUGAUGAGUAGCAGAAGGGUGACAACAUGAGGAUCACCCAUGUAACAUGAGGAUCACCCAU |  |  | 28.3 nM | 33.3 nM |
| ACAUGAGGAUCACCCAUGUUUUCAGGGACUUCAAUUAUUUGUAGAAGGAUGUUUACUUGUUAGUCAUAGGAUAUACAAUUAAAU |  |  | 12.2 nM | 12.9 nM |
| UUUGUUUAGGUAGGAUAUACUUUUAAUUUCUCUUUCCUUACAUGAGGAUCACCCAUGUUUACAUUGUAGAAGGACCACUUUGUU |  |  | 21.8 nM | 19.8 nM |
| CAUAUGUGAGGAUAUGACAAUGGUAUCUUCGGAUACCAUUGUCAGAAGGCACAUGAGGAUCACCCAUGUGGAUC |  |  | 222 nM | 30.7 nM |
| AGUGUGUGGCAGGAUAUUCCGGUCGUUGGUCGGGAAGAAGGGUCUACAUGAGGAUCACCCAUGUGACCGGUUGA |  |  | 25.6 nM | 25.6 nM |
| ACAUGAGGAUCACCCAUGUUAUCAGGGACUUCAAUUAUUUGUAGAAGGCUGUUUUCUUGUUAGUCAGAGGAUAUACAAUUAAAU |  |  | 12.7 nM | 14.2 nM |
| AUACCACGAGGAUAUCGACUAUACCACAUGAGGAUCACCCAUGUUAUCCAUGUUUCGUUUCGAGAAGGCGUGGGUU |  |  | 39.1 nM | 33.9 nM |

— the EternaBench riboswitch data
